Results on 4 compounds are retold here after ChEMBL document CHEMBL4033663, “Design, combinatorial synthesis and biological evaluations of novel 3-amino-1'-((1-aryl-1H-1,2,3-triazol-5-yl)methyl)-2'-oxospiro[benzo[a] pyrano[2,3-c]phenazine-1,3'-indoline]-2-carbonitrile antitumor hybrid molecules” (Eur J Med Chem, 2017).

Data set [1] deals with A549. The experiment in a line: Induction of apoptosis in human A549 cells assessed as viable cells at 12 uM after 24 hrs by Annexin V-APC/7-AAD staining-based FACS analysis (reference value: 94.1%). It is filed as functional. To be noted: A549, 24 h, read-out: Activity. A general note: In flow cytometry, cells or beads pass a laser one at a time.
Data set [2] concerns A549. The experiment in a line: Cell cycle arrest in human A549 cells assessed as accumulation at S-phase at 6 uM after 24 hrs by propidium iodide staining-based FACS analysis (reference value: 17.8 %). The class given is functional.
The test system of data set [3] is A549. Description: Induction of apoptosis in human A549 cells assessed as necrotic cells at 12 uM after 24 hrs by Annexin V-APC/7-AAD staining-based FACS analysis (reference value: 0.032%). The class given is functional.
Data set [4] relates to A549. The experiment in a line: Effect on cyclin B expression in human A549 cells at 3 to 12 uM after 24 hrs by Western blot analysis. The class given is functional, cell-based. The gist of the method:
(§1)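 A549 cells (3 × 10^5 per dish) were treated for 24 h and lysed in RIPA buffer; protein was measured by BCA. Lysates were run on 12% SDS-PAGE and blotted to nitrocellulose. Blots were blocked in 5% non-fat milk for 2 h at room temperature, then incubated with primary antibodies in TBST overnight at 4 °C. ECL detection was used, with bands normalized to β-actin (mean ± SD, three experiments).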

For a further data set, the system named is MCF7. The experiment in a line: Antiproliferative activity against human MCF7 cells after 48 hrs by MTT assay. The class given is functional, cell-based. To be noted: MCF7, 48 h. In general terms: Formazan colour is commonly taken as a measure of viable cells.
The subject of data set [5] is A549. The experiment in a line: Induction of apoptosis in human A549 cells assessed as late apoptotic cells at 12 uM after 24 hrs by Annexin V-APC/7-AAD staining-based FACS analysis (reference value: 0.01%). The class given is functional.
Data set [6] concerns A549. Description: Cell cycle arrest in human A549 cells assessed as accumulation at S-phase at 12 uM after 24 hrs by propidium iodide staining-based FACS analysis (reference value: 17.8 %). It is filed as functional.
Data set [7] concerns A549. Description: Induction of apoptosis in human A549 cells assessed as viable cells at 6 uM after 24 hrs by Annexin V-APC/7-AAD staining-based FACS analysis (reference value: 94.1%). The class given is functional. To be noted: A549, 24 h, read-out: Activity.
The test system of data set [8] is A549. The experiment in a line: Induction of apoptosis in human A549 cells assessed as necrotic cells at 6 uM after 24 hrs by Annexin V-APC/7-AAD staining-based FACS analysis (reference value: 0.032%). It is filed as functional.
Data set [9] relates to A549. Description: Induction of apoptosis in human A549 cells assessed as late apoptotic cells at 6 uM after 24 hrs by Annexin V-APC/7-AAD staining-based FACS analysis (reference value: 0.01%). The class given is functional.
Data set [10] deals with A549. The experiment in a line: Effect on CDK1 expression in human A549 cells at 3 to 12 uM after 24 hrs by Western blot analysis. The class given is functional, cell-based. The gist of the method:
as §1

The subject of data set [11] is A549. Description: Cell cycle arrest in human A549 cells assessed as accumulation at S-phase at 3 uM after 24 hrs by propidium iodide staining-based FACS analysis (reference value: 17.8 %). It is filed as functional.
In the next data set the test system is HCT-116. The experiment in a line: Antiproliferative activity against human HCT116 cells after 48 hrs by MTT assay. The class given is functional, cell-based. To be noted: HCT-116, 48 h.
The nature of data set [12]: Drug uptake in mitochondria of human A549 cells at 2 to 8 uM after 30 mins by MitoTracker Red CMXRos dye-based confocal microscopic analysis. It is filed as ADME, cell-based. To be noted: a549, 0.5 h. In a few lines:
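Live A549 cells were grown for 2 days in confocal dishes. They were then incubated with compound and MitoTracker Red CMXRos in culture medium for 30 min, and localization was imaged by laser-scanning confocal microscopy.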

The test system of data set [13] is A549. The experiment in a line: Induction of apoptosis in human A549 cells assessed as early apoptotic cells at 3 uM after 24 hrs by Annexin V-APC/7-AAD staining-based FACS analysis (reference value: 5.82%). It is filed as functional.
Data set [14] has as its system A549. The experiment in a line: Down regulation of cyclin E expression in human A549 cells after 24 hrs by Western blot analysis. The class given is functional, cell-based. In a few lines: as §1
A general note: A western blot detects proteins with antibodies after separation by electrophoresis.

Data set [15] concerns A549. The experiment in a line: Induction of apoptosis in human A549 cells assessed as early apoptotic cells at 6 uM after 24 hrs by Annexin V-APC/7-AAD staining-based FACS analysis (reference value: 5.82%). The class given is functional.
Data set [16] relates to A549. The experiment in a line: Down regulation of CDK2 expression in human A549 cells after 24 hrs by Western blot analysis. The class given is functional, cell-based. The gist of the method:
as §1

Data set [17] has as its system A549. Description: Induction of reactive oxygen species generation in human A549 cells by MitoSOX Red dye-based FACS analysis. It is filed as functional, cell-based. The gist of the method:
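Treated A549 cells were stained with a kit dye that distinguishes ROS(−) and ROS(+) populations. Percentages of each population were measured by flow cytometry.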

Data set [18] concerns A549. Description: Induction of apoptosis in human A549 cells assessed as increase in cleaved caspase-3 level at 3 to 12 uM after 24 hrs by Western blot analysis. The class given is functional, cell-based. In a few lines: as §1
Data set [19] relates to A549. The experiment in a line: Induction of apoptosis in human A549 cells assessed as necrotic cells at 3 uM after 24 hrs by Annexin V-APC/7-AAD staining-based FACS analysis (reference value: 0.032%). The class given is functional.
The test system of data set [20] is A549. The experiment in a line: Induction of apoptosis in human A549 cells assessed as viable cells at 3 uM after 24 hrs by Annexin V-APC/7-AAD staining-based FACS analysis (reference value: 94.1%). It is filed as functional. To be noted: A549, 24 h, read-out: Activity.
For the next data set, the system named is HepG2. Description: Antiproliferative activity against human HepG2 cells after 48 hrs by MTT assay. The class given is functional, cell-based. To be noted: HepG2, 48 h.
Data set [21] deals with A549. Description: Up regulation of p53 expression in human A549 cells at 3 to 12 uM after 24 hrs by Western blot analysis. The class given is functional, cell-based. The gist of the method:
as §1

For data set [22], the system named is A549. The experiment in a line: Induction of apoptosis in human A549 cells assessed as increase in cleaved caspase-9 level at 3 to 12 uM after 24 hrs by Western blot analysis. The class given is functional, cell-based. The gist of the method: as §1
The subject of data set [23] is A549. The experiment in a line: Induction of apoptosis in human A549 cells assessed as late apoptotic cells at 3 uM after 24 hrs by Annexin V-APC/7-AAD staining-based FACS analysis (reference value: 0.01%). The class given is functional.
The test system of the next data set is HUVEC. The experiment in a line: Antiproliferative activity against human HUVEC cells after 48 hrs by MTT assay. The class given is cell-based.
Data set [24] deals with A549. The experiment in a line: Up regulation of p21 expression in human A549 cells at 3 to 12 uM after 24 hrs by Western blot analysis. The class given is functional, cell-based. In a few lines: as §1
Data set [25] has as its system A549. Description: Antiproliferative activity against human A549 cells after 48 hrs by MTT assay. The class given is functional, cell-based. To be noted: A549, 48 h.
In the next data set the test system is L02. The experiment in a line: Antiproliferative activity against human L02 cells after 48 hrs by MTT assay. It is filed as cell-based. To be noted: L02, 48 h.
Data set [26] relates to A549. The experiment in a line: Effect on cyclin D expression in human A549 cells at 3 to 12 uM after 24 hrs by Western blot analysis. The class given is functional, cell-based. In a few lines:
as §1

Data set [27] concerns A549. The experiment in a line: Induction of apoptosis in human A549 cells assessed as increase in Bax/Bcl-2 ratio after 24 hrs by Western blot analysis. It is filed as functional, cell-based. In a few lines: as §1
Data set [28] deals with A549. The experiment in a line: Induction of apoptosis in human A549 cells assessed as early apoptotic cells at 12 uM after 24 hrs by Annexin V-APC/7-AAD staining-based FACS analysis (reference value: 5.82%). The class given is functional.

Active and inactive are the calls of the source. The rule behind the calls is not given here.

One may read the IC50 as the point on the concentration scale where inhibition reaches its midpoint. For `N#CC1=C(N)Oc2c(N)cc3nc4ccccc4nc3c2C12C(=O)N(Cc1cnnn1-c1cccc(C(F)(F)F)c1)c1ccccc12` (stereo unspecified), the viability at 12 µM in the data set with A549 [1] was 55.9%. Besides, the Activity in the data set with A549 [2] turned out to be 41.7%; in the data set on A549 [3], 3.21%; in the data set on A549 [5] it was 2.32%; with A549 [6] it was 51.1%; in the data set with A549 [8], 0.127%; with A549 [9] it was 0.053%. Moreover, the Activity was 30.5% with A549 [11]; 8.89% in the data set on A549 [13]; “Dose-dependent effect” in the data set with A549 [14]; 11.2% in the data set with A549 [15]; “Dose-dependent effect” in the data set on A549 [16]; “Dose-dependent effect” with A549 [17]. Besides, the Activity with A549 [19] is 0.052%; in the data set with A549 [23] it was 0.031%; in the data set on A549 [27] it was “Dose-dependent effect”; with A549 [28], 38.5%. Moreover, the outcome in the data set on A549 [4], in the data set with A549 [10] and with A549 [26] was inactive. For the same compound, the IC50 was 31.6 µM with MCF7; 18.9 µM in the data set on HCT-116; 15.8 µM in the data set with HepG2; over 50 µM with HUVEC; 5.4 µM in the data set on A549 [25]; 38.1 µM in the data set with L02. In addition, the viability at 6 µM in the data set on A549 [7] was found to be 88.6%. In addition, the Drug uptake result in [12] is reported as “Active”. For the same compound, the outcome in the data set with A549 [18], with A549 [21], with A549 [22] and with A549 [24] was Active. In the data set with A549 [20], the viability at 3 µM was 91%.
In the case of `N#CC1=C(N)Oc2c(c3nc4ccccc4nc3c3ccccc23)C12C(=O)N(Cc1cnnn1-c1ccc(N)cc1)c1ccccc12` (stereo unspecified), the IC50 with MCF7 was over 50 µM; in the data set on HCT-116 it was 45.2 µM; in the data set with HepG2, over 50 µM; in the data set on HUVEC, over 50 µM; in the data set on A549 [25] it was over 50 µM; in the data set on L02, over 50 µM.
Take `N#CC1=C(N)Oc2c(c3nc4ccccc4nc3c3ccccc23)C12C(=O)N(Cc1cnnn1-c1cccc(S(N)(=O)=O)c1)c1ccccc12` (stereo unspecified): the 50% inhibitory concentration (IC50) was 42.5 µM with MCF7; 11.3 µM in the data set with HCT-116; 21.5 µM in the data set on HepG2; 38.6 µM in the data set on HUVEC; 44.2 µM in the data set with A549 [25]; over 50 µM in the data set with L02.
Regarding `Cc1ccc(C)c(-n2nncc2CN2C(=O)C3(C(C#N)=C(N)Oc4c(N)cc5nc6ccccc6nc5c43)c3ccccc32)c1` (stereo unspecified), the IC50 with MCF7, with HCT-116, in the data set with HepG2, in the data set on HUVEC, with A549 [25] and in the data set with L02 was over 50 µM in each case.
